Laboratory results: ChEMBL document CHEMBL1134511, “Development of potent non-carbohydrate imidazole-based small molecule selectin inhibitors with antiinflammatory activity” (J Med Chem, 2001)

Tests used:
P-selectin [1] = biological target: T1, P-selectin (Homo sapiens, UniProt P16109); assay: Inhibitory activity against P-selectin using cell-selectin protein assay
T1 sequence (P16109 whole entry): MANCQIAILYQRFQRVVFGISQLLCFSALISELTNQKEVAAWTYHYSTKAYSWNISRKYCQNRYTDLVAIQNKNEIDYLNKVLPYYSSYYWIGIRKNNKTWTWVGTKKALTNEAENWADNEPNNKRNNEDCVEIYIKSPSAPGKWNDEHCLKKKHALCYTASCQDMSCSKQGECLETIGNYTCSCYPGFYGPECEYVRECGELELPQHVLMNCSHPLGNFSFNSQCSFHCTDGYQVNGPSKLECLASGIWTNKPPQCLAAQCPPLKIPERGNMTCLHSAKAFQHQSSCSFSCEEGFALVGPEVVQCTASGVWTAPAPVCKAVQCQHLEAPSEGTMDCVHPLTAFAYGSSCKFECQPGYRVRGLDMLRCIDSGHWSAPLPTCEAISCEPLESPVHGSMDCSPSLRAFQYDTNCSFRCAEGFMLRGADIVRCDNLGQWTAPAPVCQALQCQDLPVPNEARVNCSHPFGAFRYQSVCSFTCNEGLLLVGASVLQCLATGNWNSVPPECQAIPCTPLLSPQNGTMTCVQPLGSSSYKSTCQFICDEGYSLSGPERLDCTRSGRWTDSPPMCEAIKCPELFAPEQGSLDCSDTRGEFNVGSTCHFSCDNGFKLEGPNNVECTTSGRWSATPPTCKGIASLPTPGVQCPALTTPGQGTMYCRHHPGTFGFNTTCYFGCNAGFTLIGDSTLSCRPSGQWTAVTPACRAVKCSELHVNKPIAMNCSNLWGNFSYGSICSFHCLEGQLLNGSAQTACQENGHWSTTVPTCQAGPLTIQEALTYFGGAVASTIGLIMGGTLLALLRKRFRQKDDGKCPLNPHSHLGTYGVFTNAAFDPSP

P-selectin [2] = biological target: T1, P-selectin; assay: Inhibitory activity against P-selectin using ELISA-based assay
How it was run: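 P-selectin–IgG chimera precomplexed with biotinylated goat F(ab')2 anti-human IgG and streptavidin–alkaline phosphatase, preincubated with compound 30 min RT in 50 mM imidazole pH 7.2, 1% BSA, 1 mM CaCl2. Mix added to sialyl Lewis^x pentaceramide-coated (40-100 pmol/well), BSA-blocked wells, 45 min 37 °C. p-Nitrophenyl phosphate read at 405 nm; chimera-free background subtracted; duplicate/triplicate; IC50 from % inhibition.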

E-selectin = biological target: T2, E-selectin (Homo sapiens, UniProt P16581); assay: Inhibitory activity against Selectin E using cell-cell assay; Not active; assay type: functional
T2 sequence (P16581 whole entry): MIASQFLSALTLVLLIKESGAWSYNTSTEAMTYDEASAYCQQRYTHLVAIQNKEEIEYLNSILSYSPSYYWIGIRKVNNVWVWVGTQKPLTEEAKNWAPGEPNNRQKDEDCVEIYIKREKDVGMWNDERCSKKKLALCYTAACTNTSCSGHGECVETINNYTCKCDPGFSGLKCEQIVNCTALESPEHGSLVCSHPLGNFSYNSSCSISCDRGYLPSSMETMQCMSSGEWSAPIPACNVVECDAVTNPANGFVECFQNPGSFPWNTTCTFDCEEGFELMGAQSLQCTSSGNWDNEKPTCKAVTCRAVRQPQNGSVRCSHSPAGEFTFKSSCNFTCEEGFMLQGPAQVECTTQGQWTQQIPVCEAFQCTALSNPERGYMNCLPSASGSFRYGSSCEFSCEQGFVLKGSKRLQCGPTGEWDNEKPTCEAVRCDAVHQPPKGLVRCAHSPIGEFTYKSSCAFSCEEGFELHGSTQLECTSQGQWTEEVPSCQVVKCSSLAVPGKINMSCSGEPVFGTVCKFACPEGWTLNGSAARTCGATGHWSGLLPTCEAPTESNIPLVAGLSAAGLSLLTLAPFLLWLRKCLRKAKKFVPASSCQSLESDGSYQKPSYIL
How it was run: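 HUVEC monolayers (≤4-5 passages, gelatin-coated wells) activated on assay day with 10 ng/mL IL-1β as native E-selectin source. Compounds at 2× in cold RPMI preincubated 20 min 4 °C in triplicate; BCECF-AM-labelled HL60 cells (2 × 10⁶ cells/mL) added, 30 min 4 °C. Unbound cells washed off, bound cells read by fluorescence; IC50 by Probit analysis.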

P-selectin [3] = biological target: T1, P-selectin; assay: Inhibitory activity against P-selectin using cell-cell assay; Not active; assay type: functional
How it was run: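 CHO cells stably transfected with human P-selectin, plated the day before, used as monolayers. Compounds added at 2× in cold RPMI, 20 min 4 °C; BCECF-AM-labelled HL60 cells (2 × 10⁶ cells/mL) then adhered 30 min at 4 °C. Unbound cells washed off, bound cells read by fluorescence; triplicates; IC50 by Probit analysis.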

In the case of `CCCCCCCCCCCCNC(=O)/C=C/c1ccc(-c2[nH]c(-c3ccc(-c4cc(C(=O)O)on4)cc3)nc2-c2ccc(/C=C/C(=O)O)cc2)cc1`, the IC50 (P-selectin [1]) is reported as 290 µM, the IC50 (P-selectin [2]) is reported as 3 µM and the IC50 (E-selectin) is reported as “Not Active”.
Work on `O=C(O)/C=C/c1ccc(-c2nc(-c3ccc(/C=C/C(=O)NCCCc4ccccc4)cc3)c(-c3ccc(C4=NOC(C(=O)O)C4)cc3)[nH]2)cc1` (stereo not given) yielded an IC50 (P-selectin [1]) of 21 µM and an IC50 (P-selectin [2]) of 100 µM.
`CCCCCCCCCCCCCCCCNC(=O)/C=C/c1ccc(-c2[nH]c(-c3ccc(-c4cc(C(=O)O)on4)cc3)nc2-c2ccc(/C=C/C(=O)O)cc2)cc1` showed an IC50 (P-selectin [1]) of 2.7 µM and an IC50 (P-selectin [2]) of 0.13 µM.
`CC(=O)N[C@H]1[C@H]([C@H](O)[C@H](O)CO)O[C@@](O[C@H]2[C@@H](O)[C@@H](CO)O[C@@H](O[C@@H]([C@H](O[C@@H]3O[C@@H](C)[C@@H](O)[C@@H](O)[C@@H]3O)[C@H](C=O)NC(C)=O)[C@H](O)CO)[C@@H]2O)(C(=O)O)C[C@@H]1O` [SIALYL LEWIS X] showed an IC50 (P-selectin [2]) greater than 1 µM.
With `CCCCCCCCCCCCCCCCNC(=O)/C=C/c1ccc(-c2[nH]c(-c3ccc(C4=NOC(C(=O)O)C4)cc3)nc2-c2ccc(/C=C/C(=O)O)cc2)cc1` (stereo not given) the IC50 (P-selectin [1]) was 9 µM and the IC50 (P-selectin [2]) was 0.29 µM.
With `CCCCCCN(CCCCCC)C(=O)/C=C/c1ccc(-c2[nH]cnc2-c2ccc(/C=C/C(=O)O)cc2)cc1` the IC50 (P-selectin [1]) was 21 µM, the IC50 (E-selectin) was “Not Active” and the IC50 (P-selectin [3]) was “Not Active”.
`O=C(/C=C/c1ccc(-c2nc(-c3ccc(N4CCCC4)cc3)[nH]c2-c2ccc(C3=NOC(C(=O)O)C3)cc2)cc1)NCCCc1ccccc1` (stereo not given) was tested, and the IC50 (P-selectin [1]) was 50 µM, the IC50 (P-selectin [2]) was 34 µM and the IC50 (P-selectin [3]) was “Not Active”.
`CCCCCCCc1ccc(NC(=O)/C=C/c2ccc(-c3[nH]cnc3-c3ccc(/C=C/C(=O)O)cc3)cc2)cc1` showed an IC50 (P-selectin [1]) of 44 µM and an IC50 (P-selectin [2]) of 16 µM.
`CCCCCCCCCCCCCCCCNC(=O)/C=C/c1ccc(-c2[nH]cnc2-c2ccc(/C=C/C(=O)O)cc2)cc1` gave an IC50 (P-selectin [1]) of 40 µM and an IC50 (P-selectin [2]) of 17 µM.
